Laboratory results taken from ChEMBL document CHEMBL3751743, “Synthesis and anti-cancer screening of novel heterocyclic-(2H)-1,2,3-triazoles as potential anti-cancer agents” (Medchemcomm, 2015).

What was measured:
[1] = Cytotoxicity against human DU145 cells after 48 hrs by SRB assay; type: functional; details: DU-145, 48 h
How it was run: (§1)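 NCI-60 five-dose screen: compounds dissolved in DMSO/H2O, tested at five 10-fold dilutions (10^-4 to 10^-8 M) for 48 h. Growth measured by sulforhodamine B optical density at time zero and after 48 h drug or vehicle exposure. Percentage growth calculated relative to control. GI50 is the molar concentration giving 50% reduction in net cell growth versus day-0 cell numbers.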

MCF7 = assay: Cytotoxicity against human MCF7 cells after 48 hrs by SRB assay; type: functional; details: MCF7, 48 h; how it was run: as §1
MDA-MB-231 = assay: Cytotoxicity against human MDA-MB-231 cells after 48 hrs by SRB assay; type: functional; details: MDA-MB-231, 48 h; how it was run: as §1
[2] = Cytotoxicity against human Hs 578T cells after 48 hrs by SRB assay; type: functional; how it was run: as §1
[3] = Cytotoxicity against human BT549 cells after 48 hrs by SRB assay; type: functional; details: BT-549, 48 h; how it was run: as §1
MDA-MB-468 = assay: Cytotoxicity against human MDA-MB-468 cells after 48 hrs by SRB assay; type: functional; details: MDA-MB-468, 48 h; how it was run: as §1
[4] = Cytotoxicity against human Hs578T cells assessed as reduction of cell viability after 48 hrs by calcein-AM-based fluorescence analysis; type: functional; details: Hs-578T
How it was run: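 Cells seeded at 3,000 per well in DMEM with 10% FBS and left overnight at 37 °C. A range of compound concentrations or vehicle was then added for 48 h. Cells were washed with DPBS pH 7.4 and loaded with 2 μM calcein-AM for 30 min at 25 °C. Fluorescence read at ex 490/em 520 nm; viability is given relative to untreated control (100%). Mean ± s.d.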

Tubulin = Tubulin (Sus scrofa, UniProt P02554+P02550); assay: Inhibition of porcine brain tubulin polymerization by spectrophotometric analysis
How it was run: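 Tubulin at 4 mg/mL in cold 80 mM PIPES pH 6.9 with 2 mM MgCl2, 0.5 mM EGTA, GTP and 10% glycerol. Compound (added as 10x stock in 50% DMSO) or DMSO was preincubated 2 min at 37 °C in a prewarmed plate. Cold tubulin was then added, and polymerization at 37 °C was followed by A340 over time. Dose-response, mean ± s.d., n=3.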

CCRF-CEM = assay: Cytotoxicity against human CCRF-CEM cells after 48 hrs by SRB assay; type: functional; how it was run: as §1
[5] = Cytotoxicity against human HL-60(TB) cells after 48 hrs by SRB assay; type: functional; details: HL-60, 48 h; how it was run: as §1
K562 = assay: Cytotoxicity against human K562 cells after 48 hrs by SRB assay; type: functional; details: K562, 48 h; how it was run: as §1
[6] = Cytotoxicity against human MOLT4 cells after 48 hrs by SRB assay; type: functional; details: MOLT-4, 48 h; how it was run: as §1
[7] = Cytotoxicity against human RPMI8226 cells after 48 hrs by SRB assay; type: functional; details: RPMI-8226, 48 h; how it was run: as §1
SR = assay: Cytotoxicity against human SR cells after 48 hrs by SRB assay; type: functional; how it was run: as §1
A549 = assay: Cytotoxicity against human A549 cells after 48 hrs by SRB assay; type: functional; details: A549, 48 h; how it was run: as §1
[8] = Cytotoxicity against human HOP62 cells after 48 hrs by SRB assay; type: functional; details: HOP-62, 48 h
How it was run: (§2)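 NCI-60 five-dose screen: compounds in DMSO/H2O tested at 10^-4 to 10^-8 M (10-fold steps) for 48 h. Cell mass read by sulforhodamine B optical density at time zero and after exposure to compound or vehicle. GI50 is the concentration giving 50% reduction in net cell growth relative to day-0 cell numbers.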

[9] = Cytotoxicity against human HOP92 cells after 48 hrs by SRB assay; type: functional; details: HOP-92, 48 h; how it was run: as §1
NCI-H23 = assay: Cytotoxicity against human NCI-H23 cells after 48 hrs by SRB assay; type: functional; details: NCI-H23, 48 h; how it was run: as §1
NCI-H460 = assay: Cytotoxicity against human NCI-H460 cells after 48 hrs by SRB assay; type: functional; details: NCI-H460, 48 h; how it was run: as §1
NCI-H522 = assay: Cytotoxicity against human NCI-H522 cells after 48 hrs by SRB assay; type: functional; details: NCI-H522, 48 h; how it was run: as §1
[10] = Cytotoxicity against human COLO205 cells after 48 hrs by SRB assay; type: functional; details: COLO 205, 48 h; how it was run: as §1
[11] = Cytotoxicity against human HCC2998 cells after 48 hrs by SRB assay; type: functional; details: HCC 2998, 48 h; how it was run: as §1
[12] = Cytotoxicity against human HCT116 cells after 48 hrs by SRB assay; type: functional; details: HCT-116, 48 h; how it was run: as §1
[13] = Cytotoxicity against human HCT15 cells after 48 hrs by SRB assay; type: functional; details: HCT-15, 48 h; how it was run: as §1
HT-29 = assay: Cytotoxicity against human HT-29 cells after 48 hrs by SRB assay; type: functional; details: HT-29, 48 h; how it was run: as §1
KM12 = assay: Cytotoxicity against human KM12 cells after 48 hrs by SRB assay; type: functional; details: KM12, 48 h; how it was run: as §1
[14] = Cytotoxicity against human SW620 cells after 48 hrs by SRB assay; type: functional; details: SW-620, 48 h; how it was run: as §1
[15] = Cytotoxicity against human SF268 cells after 48 hrs by SRB assay; type: functional; details: SF-268, 48 h; how it was run: as §1
[16] = Cytotoxicity against human SF295 cells after 48 hrs by SRB assay; type: functional; details: SF-295, 48 h; how it was run: as §1
[17] = Cytotoxicity against human SF539 cells after 48 hrs by SRB assay; type: functional; details: SF-539, 48 h; how it was run: as §1
[18] = Cytotoxicity against human SNB19 cells after 48 hrs by SRB assay; type: functional; details: SNB-19, 48 h; how it was run: as §1
[19] = Cytotoxicity against human SNB75 cells after 48 hrs by SRB assay; type: functional; details: SNB-75, 48 h; how it was run: as §1
U-251 = assay: Cytotoxicity against human U251 cells after 48 hrs by SRB assay; type: functional; details: U-251, 48 h
How it was run: (§3)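 NCI-60 five-dose screen. Compounds dissolved in DMSO/H2O and tested at five 10-fold dilutions (10^-4 to 10^-8 M) for 48 h. Growth read by sulforhodamine B optical density at time zero and after 48 h of exposure to compound or vehicle. Percent growth calculated against control. GI50 is the molar concentration giving 50% reduction in net cell growth relative to cell number on day 0.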

[20] = Cytotoxicity against human LOXIMVI cells after 48 hrs by SRB assay; type: functional; details: LOX IMVI; how it was run: as §1
M14 = assay: Cytotoxicity against human M14 cells after 48 hrs by SRB assay; type: functional; details: M14, 48 h; how it was run: as §1
MDA-MB-435 = assay: Cytotoxicity against human MDA-MB-435 cells after 48 hrs by SRB assay; type: functional; details: MDA-MB-435, 48 h; how it was run: as §1
SK-MEL-2 = assay: Cytotoxicity against human SK-MEL-2 cells after 48 hrs by SRB assay; type: functional; details: SK-MEL-2, 48 h; how it was run: as §1
SK-MEL-28 = assay: Cytotoxicity against human SK-MEL-28 cells after 48 hrs by SRB assay; type: functional; details: SK-MEL-28, 48 h; how it was run: as §1
SK-MEL-5 = assay: Cytotoxicity against human SK-MEL-5 cells after 48 hrs by SRB assay; type: functional; details: SK-MEL-5, 48 h; how it was run: as §1
[21] = Cytotoxicity against human UACC257 cells after 48 hrs by SRB assay; type: functional; details: UACC-257, 48 h; how it was run: as §3
[22] = Cytotoxicity against human UACC62 cells after 48 hrs by SRB assay; type: functional; details: UACC-62, 48 h; how it was run: as §3
[23] = Cytotoxicity against human IGROV1 cells after 48 hrs by SRB assay; type: functional; details: IGROV-1, 48 h; how it was run: as §2
[24] = Cytotoxicity against human OVCAR3 cells after 48 hrs by SRB assay; type: functional; details: OVCAR-3, 48 h; how it was run: as §1
[25] = Cytotoxicity against human OVCAR4 cells after 48 hrs by SRB assay; type: functional; details: OVCAR-4, 48 h; how it was run: as §1
[26] = Cytotoxicity against human OVCAR5 cells after 48 hrs by SRB assay; type: functional; details: OVCAR-5, 48 h; how it was run: as §1
[27] = Cytotoxicity against human OVCAR8 cells after 48 hrs by SRB assay; type: functional; details: OVCAR-8, 48 h; how it was run: as §1
[28] = Cytotoxicity against human NCI-ADR-RES cells after 48 hrs by SRB assay; type: functional; how it was run: as §1
[29] = Cytotoxicity against human SKOV3 cells after 48 hrs by SRB assay; type: functional; details: SK-OV-3, 48 h; how it was run: as §1
786-0 = assay: Cytotoxicity against human 786-0 cells after 48 hrs by SRB assay; type: functional; details: 786-0, 48 h; how it was run: as §1
A498 = assay: Cytotoxicity against human A498 cells after 48 hrs by SRB assay; type: functional; details: A498, 48 h; how it was run: as §1
ACHN = assay: Cytotoxicity against human ACHN cells after 48 hrs by SRB assay; type: functional; how it was run: as §1
[30] = Cytotoxicity against human Caki1 cells after 48 hrs by SRB assay; type: functional; details: CAKI-1, 48 h; how it was run: as §1
SN12C = assay: Cytotoxicity against human SN12C cells after 48 hrs by SRB assay; type: functional; how it was run: as §1
[31] = Cytotoxicity against human UO31 cells after 48 hrs by SRB assay; type: functional; details: UO-31, 48 h; how it was run: as §3
[32] = Cytotoxicity against human PC3 cells after 48 hrs by SRB assay; type: functional; details: PC-3, 48 h; how it was run: as §1

Structure (SMILES): COc1cc(-c2n[nH]nc2-c2cc3ccccc3s2)cc(OC)c1OC
- GI50 [1]: < 0.01 µM
- GI50 (MCF7): < 0.01 µM
- GI50 (MDA-MB-231): 0.014 µM
- GI50 [2]: < 0.01 µM
- GI50 [3]: < 0.01 µM
- GI50 (MDA-MB-468): < 0.01 µM
- GI50 [4]: 0.01 µM
- IC50 (Tubulin): 1.7 µM
- GI50 (CCRF-CEM): 0.028 µM
- GI50 [5]: < 0.01 µM
- GI50 (K562): < 0.01 µM
- GI50 [6]: 0.042 µM
- GI50 [7]: < 0.01 µM
- GI50 (SR): < 0.01 µM
- GI50 (A549): 0.023 µM
- GI50 [8]: 0.015 µM
- GI50 [9]: < 0.01 µM
- GI50 (NCI-H23): < 0.01 µM
- GI50 (NCI-H460): < 0.01 µM
- GI50 (NCI-H522): < 0.01 µM
- GI50 [10]: < 0.01 µM
- GI50 [11]: 0.036 µM
- GI50 [12]: < 0.01 µM
- GI50 [13]: < 0.01 µM
- GI50 (HT-29): 0.02 µM
- GI50 (KM12): 0.022 µM
- GI50 [14]: < 0.01 µM
- GI50 [15]: < 0.01 µM
- GI50 [16]: < 0.01 µM
- GI50 [17]: < 0.01 µM
- GI50 [18]: < 0.01 µM
- GI50 [19]: < 0.01 µM
- GI50 (U-251): < 0.01 µM
- GI50 [20]: < 0.01 µM
- GI50 (M14): < 0.01 µM
- GI50 (MDA-MB-435): < 0.01 µM
- GI50 (SK-MEL-2): < 0.01 µM
- GI50 (SK-MEL-28): < 0.01 µM
- GI50 (SK-MEL-5): < 0.01 µM
- GI50 [21]: < 0.01 µM
- GI50 [22]: < 0.01 µM
- GI50 [23]: < 0.01 µM
- GI50 [24]: < 0.01 µM
- GI50 [25]: 0.042 µM
- GI50 [26]: 0.042 µM
- GI50 [27]: < 0.01 µM
- GI50 [28]: < 0.01 µM
- GI50 [29]: < 0.01 µM
- GI50 (786-0): < 0.01 µM
- GI50 (A498): < 0.01 µM
- GI50 (ACHN): < 0.01 µM
- GI50 [30]: < 0.01 µM
- GI50 (SN12C): 0.048 µM
- GI50 [31]: < 0.01 µM
- GI50 [32]: 0.034 µM
